Source: ChEMBL document CHEMBL1782035, “Synthesis and SAR of piperazine amides as novel c-jun N-terminal kinase (JNK) inhibitors” (Bioorg Med Chem Lett, 2009)
Calls of active or inactive are those of the source. The calls are words filed in the database; no cut-off is given here.

Columns and labels:
[1] = target: Mitogen-activated protein kinase 8 (Homo sapiens, UniProt P45983); assay: Inhibition of JNK1 using biotinylated ATF2 and ATP substrates by HTRF assay
Procedure, shortened: (§1)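 HTRF kinase assay with final JNK1 at 0.1 nM or JNK3 at 0.3 nM, biotinylated ATF-2 at 0.4 nM and ATP at 1 μM. Phospho-Thr71-ATF-2 product was detected with a Europium-cryptate anti-phospho-Thr71-ATF-2 antibody and a streptavidin-allophycocyanin-XL acceptor. 10-point dose-response curves were run in duplicate, and IC50 was obtained from a four-parameter logistic fit.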

[2] = target: Mitogen-activated protein kinase 10 (Homo sapiens, UniProt P53779); assay: Inhibition of JNK3 using biotinylated ATF2 and ATP substrates by HTRF assay; procedure, shortened: as §1
Mitogen-activated protein kinase 10, sequence (P53779 whole entry): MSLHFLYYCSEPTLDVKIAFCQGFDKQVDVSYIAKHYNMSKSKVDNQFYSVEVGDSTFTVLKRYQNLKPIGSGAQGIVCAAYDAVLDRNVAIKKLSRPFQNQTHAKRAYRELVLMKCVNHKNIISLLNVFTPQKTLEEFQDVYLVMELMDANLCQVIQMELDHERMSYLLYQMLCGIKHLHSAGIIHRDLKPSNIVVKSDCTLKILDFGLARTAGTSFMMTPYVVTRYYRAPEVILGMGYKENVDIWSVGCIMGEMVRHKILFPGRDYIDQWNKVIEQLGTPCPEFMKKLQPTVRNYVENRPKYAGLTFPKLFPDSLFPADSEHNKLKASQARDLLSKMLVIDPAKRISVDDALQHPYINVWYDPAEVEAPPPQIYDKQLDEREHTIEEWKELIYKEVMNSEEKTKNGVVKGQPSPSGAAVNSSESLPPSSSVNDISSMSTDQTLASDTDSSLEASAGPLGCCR

[3] = Inhibition of p38
[4] = Inhibition of JNK-mediated c-jun phosphorylation in rat INS-1 cells by ELISA incubated for 3 hrs at 37 degC; type: cell-based; conditions: INS1, 3 h
Procedure, shortened: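 INS-1 β-pancreatic cells seeded at 3.5 × 10^4 cells/well in RPMI 1640 with 10% FBS, cultured overnight at 37 °C, 5% CO2. Cells exposed 3 h to 4 mM streptozoicin plus inhibitor (DMSO) in a 10-point dilution spanning four logs, then lysed. Phospho-c-jun captured overnight at 4 °C by sandwich ELISA, TMB read at 450 nm; EC50 from four-parameter logistic.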

Mitogen-activated protein kinase 8, sequence (P45983 whole entry): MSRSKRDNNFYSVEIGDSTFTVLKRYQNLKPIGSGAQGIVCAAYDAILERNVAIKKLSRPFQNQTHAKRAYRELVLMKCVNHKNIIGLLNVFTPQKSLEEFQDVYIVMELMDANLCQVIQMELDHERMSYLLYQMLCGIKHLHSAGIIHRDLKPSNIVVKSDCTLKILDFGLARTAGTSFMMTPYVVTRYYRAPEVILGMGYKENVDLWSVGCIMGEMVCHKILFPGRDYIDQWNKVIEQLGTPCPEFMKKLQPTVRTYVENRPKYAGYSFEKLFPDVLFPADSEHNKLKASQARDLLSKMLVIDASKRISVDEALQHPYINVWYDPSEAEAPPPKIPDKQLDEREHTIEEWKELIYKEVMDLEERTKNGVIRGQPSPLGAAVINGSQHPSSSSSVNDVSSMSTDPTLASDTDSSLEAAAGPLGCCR

Structure (SMILES)	IC50 [1] [nM]	IC50 [2] [nM]	inhibition [3]	IC50 [3] [nM]	IC50 [4] [nM]
C=CCN1CCN(c2c(Cl)cccc2NC(=O)c2nc(Br)cs2)CC1	1800	1800			
C=CCN1CCN(c2c(Cl)cccc2NC(=O)c2cscn2)CC1		2300			
C=CCN1CCN(c2c(NC(=O)c3ccc(Br)o3)cccc2-c2ccccc2)CC1	> 20000	> 20000	inactive		
Cc1cccc(NC(=O)c2ccc(Cl)o2)c1N1CCC2(CC1)OCCO2	40	80			
C=CCN1CCN(c2c(Br)cccc2NC(=O)c2ccc(Br)o2)CC1	> 20000	> 20000	inactive		
C=CCN1CCN(c2c(NC(=O)c3ccc(Br)o3)cccc2Nc2ccccc2)CC1	> 20000	> 20000	inactive		
CC(=O)Nc1ccc(C(=O)Nc2cccc(C)c2N2CCC3(CC2)OCCO3)o1	5800	11000			
CC(C)N1CCN(c2c(Cl)cccc2NC(=O)c2ccc(Br)o2)CC1	1500	2200	inactive		
C=CCN1CCN(c2c(Cl)cccc2NC(=O)c2cccc(Br)c2)CC1	7100	6400			
Cc1cccc(NC(=O)c2ccc(Nc3ccccc3)o2)c1N1CCC2(CC1)OCCO2	> 20000	> 20000			
CCN1CCN(c2c(Cl)cccc2NC(=O)c2ccc(Br)o2)CC1	490			> 20000	
CC#Cc1ccc(C(=O)Nc2cccc(C)c2N2CCC3(CC2)OCCO3)o1	110	110			
CN1CCN(c2c(Cl)cccc2NC(=O)c2ccc(Br)o2)CC1	360	1200	inactive		
O=C(Nc1cccc(Cl)c1N1CCN(C(=O)C(F)(F)F)CC1)c1ccc(Br)o1	> 20000	> 20000	inactive		
C=CCN1CCN(c2c(Cl)cccc2NC(=O)c2csc(C)n2)CC1		5800			
C=CCN1CCN(c2c(Cl)cccc2NC(=O)c2cccc(Br)n2)CC1		2000			
C#CCN1CCN(c2c(F)cccc2NC(=O)c2ccc(Br)o2)CC1	110	290	inactive		
C=CCN1CCN(c2c(Cl)cccc2NC(=O)c2cccc(C)n2)CC1	1800	2000			
CC(C)(C)OC(=O)N1CCN(c2c(Cl)cccc2NC(=O)c2ccc(Br)o2)CC1	6300	> 20000	inactive		
Cc1ccc(C(=O)Nc2cccc(C)c2N2CCC3(CC2)OCCO3)o1	330	530			
C=CCN1CCN(c2c(Cl)cccc2NC(=O)c2cnc(Br)s2)CC1	330	310			
C=CCN1CCN(c2c(C)cccc2NC(=O)c2ccc(Br)o2)CC1	180	200	inactive		
C=C(C)CN1CCN(c2c(Cl)cccc2NC(=O)c2ccc(Br)o2)CC1	400	540	inactive		3300

Structure (SMILES)	IC50 [1] [nM]	IC50 [2] [nM]	inhibition [3]	IC50 [3] [nM]	IC50 [4] [nM]
C=CCN1CCN(c2c(Cl)cccc2NC(=O)c2ccc(Br)o2)CC1	240	330	inactive		
C=CCN1CCN(c2c(Cl)cccc2NC(=O)c2ccc(C#N)cn2)CC1	> 20000	> 20000			
Cc1cccc(NC(=O)c2ccc(C(F)F)o2)c1N1CCC2(CC1)OCCO2	260	350			
O=C(Nc1cccc(Cl)c1N1CCN(C2CC2)CC1)c1ccc(Br)o1	180	960	inactive		
COc1ccc(C(=O)Nc2cccc(C)c2N2CCC3(CC2)OCCO3)o1	450	620			
Cc1cccc(NC(=O)c2ccc(Br)o2)c1N1CCC2(CC1)OCCO2	90	60			
O=C(Nc1cccc(Cl)c1N1CCN(Cc2ccccc2)CC1)c1ccc(Br)o1	880	1100	inactive		
CC(=O)N1CCN(c2c(Cl)cccc2NC(=O)c2ccc(Br)o2)CC1	600	810	inactive		
Cc1cccc(NC(=O)c2ccc(Cc3ccccc3)o2)c1N1CCC2(CC1)OCCO2	3200	4800			
C=CCN1CCN(c2c(Cl)cccc2NC(=O)c2ccc[nH]2)CC1	4500	8900			
O=C(Nc1cccc(Cl)c1N1CCN(CCc2ccccc2)CC1)c1ccc(Br)o1	900	1400	inactive		
Cc1cccc(NC(=O)c2ccc(C#N)o2)c1N1CCC2(CC1)OCCO2	230	210			
O=C(Nc1cccc(Cl)c1N1CCN(c2ccccn2)CC1)c1ccc(Br)o1	1200	1000	inactive		
CCCN1CCN(c2c(Cl)cccc2NC(=O)c2ccc(Br)o2)CC1	630	900	inactive		
C=CCN1CCN(c2c(NC(=O)c3ccc(Br)o3)cccc2C(F)(F)F)CC1	> 20000	> 20000	inactive		
O=C(Nc1cccc(Cl)c1N1CCNCC1)c1ccc(Br)o1	4100	9900	inactive		
O=C(Nc1cccc(Cl)c1N1CCN(Cc2ccco2)CC1)c1ccc(Br)o1	270	250	inactive		
C=CCN1CCN(c2c(Cl)cccc2NC(=O)c2ccno2)CC1		5000			
C=CCN1CCN(c2c(Cl)cccc2NC(=O)c2ncccn2)CC1	> 20000	> 20000			
Cc1cccc(NC(=O)c2ccc(F)o2)c1N1CCC2(CC1)OCCO2	210	410			
C#CCN1CCN(c2c(Cl)cccc2NC(=O)c2ccc(Br)o2)CC1	140		inactive		
CCc1ccc(C(=O)Nc2cccc(C)c2N2CCC3(CC2)OCCO3)o1	1400	1000			
